In brackets after ≈: the same amount, converted by molar mass.
Legend:
[1] = biological target: T1, Decaprenylphosphoryl-beta-D-ribose oxidase (Mycobacterium tuberculosis (strain ATCC 25618 / H37Rv)) (UniProt P9WJF1); assay: Inhibition of Mycobacterium tuberculosis H37Rv DprE1 assessed as reduction in bacterial growth measured after 7 to 10 days by broth microdilution method
T1 sequence (whole entry): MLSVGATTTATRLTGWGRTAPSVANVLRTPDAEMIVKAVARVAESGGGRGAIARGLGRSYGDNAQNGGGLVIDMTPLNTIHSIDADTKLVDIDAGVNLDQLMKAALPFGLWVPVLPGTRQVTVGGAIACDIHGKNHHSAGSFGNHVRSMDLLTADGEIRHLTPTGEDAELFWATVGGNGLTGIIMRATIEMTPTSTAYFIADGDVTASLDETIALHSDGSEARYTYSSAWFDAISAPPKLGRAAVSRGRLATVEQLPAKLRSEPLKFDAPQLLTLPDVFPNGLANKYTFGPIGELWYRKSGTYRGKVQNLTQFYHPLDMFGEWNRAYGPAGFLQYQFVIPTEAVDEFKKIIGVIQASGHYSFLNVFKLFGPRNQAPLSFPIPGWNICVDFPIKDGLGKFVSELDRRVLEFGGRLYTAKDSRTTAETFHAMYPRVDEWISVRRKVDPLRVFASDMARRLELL
Procedure, shortened: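 Whole-cell growth assay of M. tuberculosis H37Rv in 7H9 broth. MIC is taken as the lowest concentration giving complete inhibition of observable growth.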

[2] = Selectivity ratio of MIC90 for inhibition of DprE1-mediated growth of Mycobacterium tuberculosis H37Rv to MIC90 for inhibition of DprE1-mediated growth of Mycobacterium tuberculosis CDC1551
[3] = Selectivity ratio of MIC90 for inhibition of DprE1-mediated growth of Mycobacterium tuberculosis H37Rv to MIC90 for inhibition of DprE1-mediated growth of Mycobacterium tuberculosis Erdman
[4] = Half life in […] microsomes at 2.5 uL preincubated for 5 mins followed by NADPH addition and measured by LC-MS/MS analysis; format: ADME, Liver, Microsome
[5] = Half life in mouse liver microsomes at 2.5 uL preincubated for 5 mins followed by NADPH addition and measured by LC-MS/MS analysis; format: ADME, Microsome
[6] = Protein binding in plasma (unknown origin) measured after 5 hrs by equilibrium dialysis method; format: ADME, cell-free; details: read-out: PPB (converted)
[7] = Kinetic aqueous solubility of the compound in pH 7.4 phosphate buffer incubated for 4.5 hrs under shaking condition by LC-MS/MS analysis; format: physicochemical; details: read-out: Kinetic_solubility
Procedure, shortened: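 Kinetic solubility measured in phosphate-buffered saline at pH 7.4, with compound quantified by LC–MS/MS.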

[8] = Stability of the compound in plasma (unknown origin); format: ADME, cell-free
[9] = Intrinsic clearance in human liver microsomes at 2.5 uL preincubated for 5 mins followed by NADPH addition and measured by LC-MS/MS analysis; format: ADME, Microsome; details: read-out: CLH
[10] = Intrinsic clearance in mouse liver microsomes at 2.5 uL preincubated for 5 mins followed by NADPH addition and measured by LC-MS/MS analysis; format: ADME, Microsome; details: read-out: CLH
[11] = Ratio of test compound kinetic aqueous solubility to PBTZ169 kinetic aqueous solubility; format: physicochemical; details: buffer
[12] = Mean residence time in specific pathogen free ICR mouse at 2 mg/kg, iv by LC/TSQ-MS analysis; format: ADME, organism-based; details: in vivo
Procedure, shortened: (§1)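 ICR mice dosed once with compound, intravenously at 2 mg/kg or orally at 10 mg/kg. Plasma pharmacokinetic parameters derived per route: AUC, Cmax, clearance, mean residence time, Vd, terminal elimination half-life, and oral bioavailability from the p.o. versus i.v. comparison.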

[13] = AUC in specific pathogen free ICR mouse at 10 mg/kg, po by LC/TSQ-MS analysis; format: ADME, organism-based; details: in vivo; procedure, shortened: as §1
[14] = AUC in specific pathogen free ICR mouse at 2 mg/kg, iv by LC/TSQ-MS analysis; format: ADME, organism-based; details: in vivo; procedure, shortened: as §1
[15] = Volume of distribution in specific pathogen free ICR mouse at 2 mg/kg, iv by LC/TSQ-MS analysis; format: ADME, organism-based; details: in vivo; procedure, shortened: as §1
[16] = Intrinsic clearance in specific pathogen free ICR mouse at 2 mg/kg, iv by LC/TSQ-MS analysis; format: ADME, organism-based; details: in vivo
[17] = Mean residence time in specific pathogen free ICR mouse at 10 mg/kg, po by LC/TSQ-MS analysis; format: ADME, organism-based; details: in vivo; procedure, shortened: as §1
[18] = Cmax in specific pathogen free ICR mouse at 2 mg/kg, iv by LC/TSQ-MS analysis; format: ADME, organism-based; design: dose 2 mg/kg, route intravenous; details: in vivo; procedure, shortened: as §1
[19] = Oral bioavailability in specific pathogen free ICR mouse at 10 mg/kg by LC/TSQ-MS analysis; format: ADME, organism-based; details: in vivo; procedure, shortened: as §1
[20] = Cmax in specific pathogen free ICR mouse at 10 mg/kg, po by LC/TSQ-MS analysis; format: ADME, organism-based; design: dose 10 mg/kg, route oral; details: in vivo; procedure, shortened: as §1
[21] = Terminal half life in specific pathogen free ICR mouse at 2 mg/kg, iv by LC/TSQ-MS analysis; format: ADME, organism-based; details: in vivo, read-out: beta t1/2 (converted); procedure, shortened: as §1
[22] = Terminal half life in specific pathogen free ICR mouse at 10 mg/kg, po by LC/TSQ-MS analysis; format: ADME, organism-based; details: in vivo, read-out: beta t1/2 (converted); procedure, shortened: as §1

O=c1nc(N2C[C@H]3C[C@@H](C2)N3CC2CCCCC2)sc2c([N+](=O)[O-])cc(C(F)(F)F)cc12
MIC [1]: 0.128 µM (≈ 0.06 µg/mL)
Selectivity ratio [2]: < 4
Selectivity ratio [3]: < 4

O=c1nc(N2CCN(CC3CCCCC3)CC2)sc2c([N+](=O)[O-])cc(C(F)(F)F)cc12 [MACOZINONE]
MIC [1]: 0.002 µM (≈ 0.000913 µg/mL)
half-life [4]: 43 min
Selectivity ratio [2]: < 4
Selectivity ratio [3]: < 4
half-life [5]: 34.4 min
fraction unbound at 5 h [6]: 0.001
solubility kinetic at 4.5 h [7]: < 0.01 µg/mL
Stability [8]: 88.7%
microsomal CLint [9]: 16.5 µL/min/mg
microsomal CLint [10]: 20.1 µL/min/mg

O=c1nc(N2C[C@H]3C[C@@H]2CN3CC2CCCCC2)sc2c([N+](=O)[O-])cc(C(F)(F)F)cc12
MIC [1]: 0.064 µM (≈ 0.03 µg/mL)
half-life [4]: 26.6 min
Selectivity ratio [2]: < 4
Selectivity ratio [3]: < 4
half-life [5]: 7.05 min
fraction unbound at 5 h [6]: 0.004
solubility kinetic at 4.5 h [7]: 14.6 µg/mL (≈ 31.2 µM)
Stability [8]: 81.9%
microsomal CLint [9]: 26.1 µL/min/mg
microsomal CLint [10]: 98.4 µL/min/mg
Ratio [11]: 1600

O=c1nc(N2CCC3(CC2)CN(CC2CCCCC2)C3)sc2c([N+](=O)[O-])cc(C(F)(F)F)cc12
MIC [1]: 0.512 µM (≈ 0.254 µg/mL)
Selectivity ratio [2]: < 4
Selectivity ratio [3]: < 4

O=c1nc(N2CCC3(CCN(CC4CCCCC4)C3)C2)sc2c([N+](=O)[O-])cc(C(F)(F)F)cc12 (stereo unspecified)
MIC [1]: 0.256 µM (≈ 0.127 µg/mL)
Selectivity ratio [2]: < 4
Selectivity ratio [3]: < 4

O=c1nc(N2CCC3(CCN(CC4CCCCC4)C3)CC2)sc2c([N+](=O)[O-])cc(C(F)(F)F)cc12
MIC [1]: 0.128 µM (≈ 0.0654 µg/mL)
Selectivity ratio [2]: < 4
Selectivity ratio [3]: < 4

O=c1nc(N2CC3CCC2CN3CC2CCCCC2)sc2c([N+](=O)[O-])cc(C(F)(F)F)cc12 (stereo unspecified)
MIC [1]: 0.032 µM (≈ 0.0154 µg/mL)
half-life [4]: 30.6 min
Selectivity ratio [2]: < 4
Selectivity ratio [3]: < 4
half-life [5]: 27.3 min
fraction unbound at 5 h [6]: 0.001
solubility kinetic at 4.5 h [7]: < 0.029 µg/mL
Stability [8]: 102%
microsomal CLint [9]: 22.7 µL/min/mg
microsomal CLint [10]: 25.4 µL/min/mg

O=c1nc(N2CC3(CCN(CC4CCCCC4)CC3)C2)sc2c([N+](=O)[O-])cc(C(F)(F)F)cc12
MIC [1]: 1.02 µM (≈ 0.508 µg/mL)
Selectivity ratio [2]: < 4
Selectivity ratio [3]: < 4

O=c1nc(N2CCC3(CC2)CC3)sc2c([N+](=O)[O-])cc(C(F)(F)F)cc12
MIC [1]: 0.016 µM (≈ 0.00617 µg/mL)
half-life [4]: 43 min
Selectivity ratio [2]: < 4
Selectivity ratio [3]: < 4
half-life [5]: 8.33 min
fraction unbound at 5 h [6]: 0.006
solubility kinetic at 4.5 h [7]: 0.3 µg/mL (≈ 0.778 µM)
Stability [8]: 93.3%
microsomal CLint [9]: 16.1 µL/min/mg
microsomal CLint [10]: 83.3 µL/min/mg

O=c1nc(N2[C@@H]3C[C@H]2CN(CC2CCCCC2)C3)sc2c([N+](=O)[O-])cc(C(F)(F)F)cc12
MIC [1]: 0.128 µM (≈ 0.06 µg/mL)
Selectivity ratio [2]: < 4
Selectivity ratio [3]: < 4

O=c1nc(N2C[C@@H]3[C@H](C2)[C@H]3NCC2CCCCC2)sc2c([N+](=O)[O-])cc(C(F)(F)F)cc12
MRT [12]: 134 min
MIC [1]: 0.032 µM (≈ 0.015 µg/mL)
AUC [13]: 0.791 µg·h/mL
half-life [4]: 76.6 min
AUC [14]: 0.576 µg·h/mL
Selectivity ratio [2]: < 4
Vd [15]: 12.8 L/kg
CL [16]: 3.49 L/h/kg
MRT [17]: 185 min
Selectivity ratio [3]: < 4
half-life [5]: 65.2 min
fraction unbound at 5 h [6]: 0.005
Cmax [18]: 0.483 µg/mL
solubility kinetic at 4.5 h [7]: 4.8 µg/mL (≈ 10.2 µM)
Stability [8]: 91.4%
bioavailability [19]: 27.4%
Cmax [20]: 0.195 µg/mL
half-life [21]: 152 min
half-life [22]: 131 min
microsomal CLint [9]: 9.05 µL/min/mg
microsomal CLint [10]: 10.6 µL/min/mg

O=c1nc(N2CCCC3(CCCCN3CC3CCCCC3)C2)sc2c([N+](=O)[O-])cc(C(F)(F)F)cc12 (stereo unspecified)
MIC [1]: 1.02 µM (≈ 0.537 µg/mL)
Selectivity ratio [2]: < 4
Selectivity ratio [3]: < 4

O=c1nc(N2CC3(CN(CC4CCCCC4)C3)C2)sc2c([N+](=O)[O-])cc(C(F)(F)F)cc12
MIC [1]: 0.256 µM (≈ 0.12 µg/mL)
Selectivity ratio [2]: < 4
Selectivity ratio [3]: < 4
